Assay results taken from ChEMBL document CHEMBL4321838, “Drug Design Targeting T-Cell Factor-Driven Epithelial-Mesenchymal Transition as a Therapeutic Strategy for Colorectal Cancer” (J Med Chem, 2019).
≈ marks a conversion by molar mass, not a printed value. Calls of active or inactive are those of the source.

Legend:
[1] = biological target: T1, DNA topoisomerase 2-alpha (Homo sapiens, UniProt P11388); test: Inhibition of human topoisomerase 2alpha mediated decatenation at 30 uM using kDNA as susbtrate preincubated for 20 mins followed by substrate and ATP addition and measured after 1 hr by ethidium bromide staining based gel electrophoresis method relative to control
In short: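 Human TOP2A (3 U) preincubated 20 min at 37 °C with compound at 30 μM in 1.2% DMSO. Reaction started with 2 mM ATP and 35 ng kDNA and run 1 h at 37 °C. Products resolved on 0.8% agarose in TBE with 0.2 μg/mL ethidium bromide; decatenated bands compared with vehicle.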

Mus musculus = test: Apparent volume of drug distribution in CD-1 mouse at 50 mg/kg, ip by LC-MS/MS analysis; assay type: ADME, organism-based; details: in vivo
In short: (§1)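 Female CD-1 mice, single IP injection at 50 mg/kg in 100% DMSO. Sampling from 0.25 to 24 h, three mice per time point (21 per compound). Heparinised blood was spun to plasma, mixed 1:1 with acidified acetonitrile (0.1% formic acid or 0.1% TFA depending on compound), centrifuged, then measured by LC-MS/MS.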

[2] = Clearance in CD-1 mouse at 50 mg/kg, ip by LC-MS/MS analysis; assay type: ADME, organism-based; details: in vivo; in short: as §1
[3] = Drug metabolism in CD-1 mouse active microsomes assessed as metabolite formation at rate of first-order kinetics by LC-MS/MS analysis; assay type: ADME, Microsome
[4] = AUC(0 to t) in CD-1 mouse at 50 mg/kg, ip by LC-MS/MS analysis; assay type: ADME, organism-based; details: in vivo; in short: as §1
[5] = biological target: T1, DNA topoisomerase 2-alpha; test: Inhibition of topoisomerase 2alpha dependent TCF transcription in human SW620 organoids transduced with TOPflash luminescent reporter after 72 hrs by luciferase based TOPFlash reporter gene assay
In short: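 SW620 cells stably carrying pCDH-TOPflash-luc grown as organoids: 5,000 cells per U-bottom well in phenol red-free RPMI with 5% FBS and 2% Matrigel, 72 h. Inhibitor then applied 72 h. One-Glo luciferase and CellTiter-Glo 3D added 1:1. Luciferase signal normalised to viability, then to DMSO controls.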

[6] = Cmax in CD-1 mouse at 50 mg/kg, ip by LC-MS/MS analysis; assay type: ADME, organism-based; design: dose 50 mg/kg, route intraperitoneal; details: in vivo; in short: as §1
[7] = Half life in CD-1 mouse microsomes measured up to 1 hr by LC-MS analysis; assay type: ADME, Microsome
In short: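 Female CD-1 mouse liver microsomes (0.5 mg/mL), substrate 1 μg/mL and 1.5 mM NADPH in 0.1 M phosphate buffer pH 7.4 at 37 °C. Samples taken from 0 to 60 min and quenched with an equal volume of acetonitrile. Parent compound remaining measured by LC-MS/MS without internal standard.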

[8] = Aqueous solubility of compound in PBS at 1 mg after 18 hrs by UV based analysis; assay type: physicochemical
In short: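 Undissolved material removed by centrifugation at 5,000g for 45 min. UV absorption compared with a fully saturated 1-propanol solution; solubility derived by linear regression.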

SW-620 [9] = test: Anticlonogenic activity against human SW620 cells assessed as loss of cancer stem cell stemness by measuring inhibition of colony formation at 10 uM incubated for 24 hrs followed by replating and measured after 7 days by clonogenic assay; assay type: functional, cell-based
[10] = Drug metabolism in CD-1 mouse active microsomes assessed as CYP450-mediated oxidative phase 1 metabolite formation measured within 30 mins by LC-MS/MS analysis; assay type: ADME; details: 0.5 h
[11] = Half life of terminal disposition phase in CD-1 mouse at 50 mg/kg, ip by LC-MS/MS analysis; assay type: ADME, organism-based; details: in vivo, read-out: t1/2lambda (converted); in short: as §1
SW-620 [12] = test: Cytotoxicity against human SW620 organoids assessed as cell death with loss of membrane integrity after 72 hrs by CellTox Green assay; assay type: functional, cell-based; details: SW-620, 72 h
In short: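 SW620 tumor organoids exposed 72 h to inhibitor over 0–40 μM together with CellTox Green Express (0.5X). Whole-well mean fluorescence imaged (ex 488, em 500–550 nm). Normalised to lysis buffer as 0% viability and 0.4% DMSO as 100% viability.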

[13] = Metabolic stability in CD-1 mouse inactive microsomes incubated for 1 hr by LC-MS/MS analysis; assay type: ADME, Microsome
SW-620 [14] = test: Antiinvasive activity in human SW620 organoids transduced with NucLight-Red virus assessed as inhibition of cell invasion at 10 uM incubated for 72 hrs and measured after 72 hrs by matrigel based fluorescence analysis; assay type: functional
In short: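 NucLight-Red-labelled SW620 organoids treated 72 h at 10 μM in 0.1% DMSO, then dissociated. 5,000 live cells per well seeded in 50% Matrigel in the upper chamber of a migration plate, 0.5% FBS above and 20% FBS below. Invading cells tracked by bottom-side fluorescence over days, six replicates per condition.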

[15] = Tmax in CD-1 mouse at 50 mg/kg, ip by LC-MS/MS analysis; assay type: ADME, organism-based; details: in vivo; in short: as §1
[16] = biological target: T1, DNA topoisomerase 2-alpha; test: Inhibition of human topoisomerase 2alpha mediated decatenation using kDNA as susbtrate preincubated for 20 mins followed by substrate and ATP addition and measured after 1 hr by ethidium bromide staining based gel electrophoresis method
In short: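 IC50 from decatenation gels: TOP2A at 4 U per reaction, compound as 2-fold serial dilutions from 58.6 nM to 30 μM, 20 min preincubation. Then 2 mM ATP plus 35 ng kDNA for 1 h at 37 °C. Gels were 0.8% agarose with ethidium bromide, with decatenated and catenated DNA marker lanes.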

SW-620 [17] = test: Induction of apoptosis in human SW620 organoids assessed as increase in cleaved caspase 3/7 level at 40 uM after 72 hrs by caspase-glo 3/7 luminescence assay relative to control; assay type: functional
In short: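 SW620 cells, 2,000 per well in 384-well ultra-low attachment plates with 2% Matrigel, grown 72 h into organoids, then dosed 72 h. Caspase-Glo 3/7 reagent added 1:1 and shaken 30 min; luminescence read. Staurosporine served as positive control and 0.4% DMSO as negative control.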

[18] = biological target: T1, DNA topoisomerase 2-alpha; test: Inhibition of topoisomerase 2alpha in human SW620 organoids transfected with VimPro-GFP reporter assessed as reversion of epithelial-mesenchymal transition by measuring reduction in vimentin expression up to 40 uM after 72 hrs by Hoechst 33342 staining based GFP reporter gene assay
In short: (§2)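 SW620 cells stably carrying VimPro-GFP or EcadPro-mCherry (puromycin selected) grown as organoids and dosed 72 h. Stained with 16 μM Hoechst 33342 for 1 h and imaged as 15 z-layers, 26.5 μm apart. Nuclei segmented and GFP- or mCherry-positive cells counted above background thresholds. Percent positive cells normalised to DMSO.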

SW-620 [19] = test: Cytotoxicity against human SW620 organoids assessed as growth inhibition at 10 uM after 72 hrs by brightfield imaging of organoid volume
[20] = biological target: T1, DNA topoisomerase 2-alpha; test: Inhibition of topoisomerase 2alpha in human SW620 organoids transfected with EcadPro-RFP reporter assessed as reversion of epithelial-mesenchymal transition by measuring increase in E-cadherin expression up to 40 uM after 72 hrs by Hoechst 33342 staining based mCherryRFP reporter gene assay; in short: as §2
SW-620 [21] = test: Induction of early stage cell death in human SW620 organoids transfected with EcadPro-RFP reporter assessed as loss of RFP reporter activity at 40 uM at after 72 hrs by Hoechst 33342 staining based mCherryRFP reporter gene assay; details: sw-620, 72 h

T1 sequence (P11388 whole entry): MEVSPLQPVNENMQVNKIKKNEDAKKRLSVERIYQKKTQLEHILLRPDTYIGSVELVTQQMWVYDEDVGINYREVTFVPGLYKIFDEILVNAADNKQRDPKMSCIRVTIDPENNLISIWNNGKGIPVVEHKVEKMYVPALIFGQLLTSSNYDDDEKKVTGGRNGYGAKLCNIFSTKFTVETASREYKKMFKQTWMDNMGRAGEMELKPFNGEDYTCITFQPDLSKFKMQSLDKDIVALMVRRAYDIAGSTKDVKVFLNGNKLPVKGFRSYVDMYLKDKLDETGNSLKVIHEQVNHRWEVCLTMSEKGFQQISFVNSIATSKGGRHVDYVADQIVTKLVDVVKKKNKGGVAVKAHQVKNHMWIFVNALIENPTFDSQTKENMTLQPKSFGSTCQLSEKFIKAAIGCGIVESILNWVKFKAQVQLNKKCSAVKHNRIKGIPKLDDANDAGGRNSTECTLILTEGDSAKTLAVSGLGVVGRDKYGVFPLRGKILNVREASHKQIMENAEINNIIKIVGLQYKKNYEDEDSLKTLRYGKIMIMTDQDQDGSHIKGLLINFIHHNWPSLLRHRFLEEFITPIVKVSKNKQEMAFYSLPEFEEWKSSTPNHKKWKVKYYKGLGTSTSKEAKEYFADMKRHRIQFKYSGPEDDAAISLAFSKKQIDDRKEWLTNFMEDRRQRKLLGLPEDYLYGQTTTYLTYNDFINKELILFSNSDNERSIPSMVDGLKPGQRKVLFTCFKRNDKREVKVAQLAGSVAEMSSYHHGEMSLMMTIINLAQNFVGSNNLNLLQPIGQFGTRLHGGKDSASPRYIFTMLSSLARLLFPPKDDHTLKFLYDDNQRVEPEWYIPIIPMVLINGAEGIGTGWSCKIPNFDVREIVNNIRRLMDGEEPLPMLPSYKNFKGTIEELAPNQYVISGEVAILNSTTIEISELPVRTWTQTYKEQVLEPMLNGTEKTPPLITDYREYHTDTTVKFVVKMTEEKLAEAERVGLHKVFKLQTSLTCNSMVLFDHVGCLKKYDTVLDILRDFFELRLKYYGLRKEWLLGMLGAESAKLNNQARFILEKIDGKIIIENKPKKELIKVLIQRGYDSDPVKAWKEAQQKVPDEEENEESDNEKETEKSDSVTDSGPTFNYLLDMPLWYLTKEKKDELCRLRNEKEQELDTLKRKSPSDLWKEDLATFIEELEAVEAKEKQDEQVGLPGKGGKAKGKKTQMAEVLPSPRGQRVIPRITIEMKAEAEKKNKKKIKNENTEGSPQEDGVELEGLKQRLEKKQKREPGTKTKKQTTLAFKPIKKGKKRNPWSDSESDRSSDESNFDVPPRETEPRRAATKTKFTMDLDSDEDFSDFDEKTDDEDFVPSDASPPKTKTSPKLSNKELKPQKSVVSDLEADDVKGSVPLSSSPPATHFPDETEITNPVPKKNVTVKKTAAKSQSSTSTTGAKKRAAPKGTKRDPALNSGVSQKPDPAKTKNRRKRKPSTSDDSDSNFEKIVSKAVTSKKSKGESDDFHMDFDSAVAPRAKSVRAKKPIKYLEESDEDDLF

CC(=O)Nc1cccc(-c2ccnc3c(O)c(NC(C)=O)ccc23)c1
inhibition [1]: 3%

O=C(CCN1CCOCC1)Nc1ccc2c(-c3cc4ccccc4o3)ccnc2c1O
Vz (Mus musculus): 32 L/kg
CL/F [2]: 61.8 mL/min/kg
Drug metabolism [3]: Metabolite_Detected
inhibition [1]: 83%
AUC(0-t) [4]: 12900 ng·h/mL
IC50 [5]: 2.5 µM
Cmax [6]: 6830 ng/mL
t1/2 [7]: 14 min
solubility thermodynamic at 18 h [8]: 1160 µg/mL (≈ 2780 µM)
inhibition (SW-620 [9]): Active
Drug metabolism [10]: Metabolite_Notdetected
half-life [11]: 358 min
EC50 (SW-620 [12]): 17.4 µM
Stability [13]: Stable
inhibition (SW-620 [14]): Active
Tmax [15]: 15 min

COc1ccc(F)cc1-c1ccnc2c(OC)c(NC(C)=O)ccc12
inhibition [1]: 0%

O=C(CN1CCOCC1)Nc1ccc2c(-c3cc(F)ccc3O)ccnc2c1O
inhibition [1]: 4%

COc1c(NC(C)=O)cc(OC)c2c(-c3ccccc3NC(=O)c3ccccc3)ccnc12
inhibition [1]: 0%

CC(=O)Nc1ccc2c(-c3cccs3)ccnc2c1O
inhibition [1]: 100%
IC50 [5]: 5 µM
EC50 (SW-620 [12]): > 30 µM

CC(=O)Nc1ccc2c(-c3cc4ccccc4s3)ccnc2c1O
inhibition [1]: 0%

CC(=O)Nc1ccc2c(-c3cncnc3)ccnc2c1O
inhibition [1]: 0%

CC(=O)Nc1ccc(-c2ccnc3c(O)c(NC(C)=O)ccc23)cc1
IC50 [16]: 1.9 µM
Drug metabolism [3]: Metabolite_Detected
inhibition [1]: 97%
IC50 [5]: 2 µM
inhibition (SW-620 [9]): Active
Drug metabolism [10]: Metabolite_Notdetected
EC50 (SW-620 [12]): > 30 µM
Stability [13]: Stable
inhibition (SW-620 [14]): Active

CC(=O)Nc1ccc2c(-c3ccc(C(F)(F)F)cc3)ccnc2c1O
inhibition [1]: 97%

CC(=O)Nc1ccc2c(-c3cccc(F)c3)ccnc2c1O
inhibition [1]: 100%

CC(=O)Nc1ccc2c(-c3cc4ccccc4o3)ccnc2c1O
Vz (Mus musculus): 108.9 L/kg
CL/F [2]: 283 mL/min/kg
Drug metabolism [3]: Metabolite_Detected
inhibition [1]: 100%
AUC(0-t) [4]: 2840 ng·h/mL
IC50 [5]: 1 µM
Cmax [6]: 707 ng/mL
t1/2 [7]: > 60 min
solubility thermodynamic at 18 h [8]: 28 µg/mL (≈ 88 µM)
inhibition (SW-620 [9]): Active
Drug metabolism [10]: Metabolite_Notdetected
half-life [11]: 266 min
EC50 (SW-620 [12]): > 30 µM
Stability [13]: Stable
inhibition (SW-620 [14]): Active
Tmax [15]: 15 min

COc1c(NC(C)=O)ccc2c(-c3cc(F)ccc3O)ccnc12
inhibition [1]: 0%

CC(=O)Nc1ccccc1-c1ccnc2c(O)c(NC(=O)CCN3CCOCC3)ccc12
inhibition [1]: 1%

CC(=O)Nc1ccc2c(-c3ccoc3)ccnc2c1O
inhibition [1]: 86%
IC50 [5]: 1.7 µM
inhibition (SW-620 [9]): Active
EC50 (SW-620 [12]): > 30 µM
inhibition (SW-620 [14]): Active

CC(=O)Nc1ccc2c(-c3ccc(F)cc3)ccnc2c1O
inhibition [1]: 1%

CC(C)(C)C(=O)Nc1ccc2c(-c3ccccc3)ccnc2c1O
IC50 [16]: 1.3 µM
inhibition [1]: 97%
IC50 [5]: 4.7 µM
inhibition (SW-620 [9]): Active
EC50 (SW-620 [12]): > 30 µM
inhibition (SW-620 [14]): Active

CC(=O)Nc1ccc2c(-c3cc(C(F)(F)F)ccc3O)ccnc2c1O
inhibition [1]: 100%

CC(=O)Nc1ccc2c(-c3cccc(C(F)(F)F)c3)ccnc2c1O
IC50 [16]: 3.4 µM
Drug metabolism [3]: Metabolite_Detected
inhibition [1]: 97%
Drug metabolism [10]: Metabolite_Notdetected
Stability [13]: Stable

CC(=O)Nc1ccccc1-c1ccnc2c(O)c(NC(C)=O)ccc12
inhibition [1]: 1%

CC(C)(C)C(=O)Nc1ccc2c(-c3cc(F)ccc3O)ccnc2c1O
inhibition [1]: 0%

CC(=O)Nc1ccc2c(-c3ccco3)ccnc2c1O
inhibition [1]: 0%

CC(=O)Nc1ccc2c(-c3cc(Cl)ccc3O)ccnc2c1O
inhibition [1]: 0%

CC(=O)Nc1ccc2c(-c3cccc(O)c3)ccnc2c1O
inhibition [1]: 0%

O=C(CN1CCOCC1)Nc1ccc2c(-c3cc4ccccc4o3)ccnc2c1O
fold change (FC) (SW-620 [17]): 3
Vz (Mus musculus): 69.3 L/kg
CL/F [2]: 137 mL/min/kg
inhibition [18]: Active
Drug metabolism [3]: Metabolite_Detected
inhibition [1]: 100%
AUC(0-t) [4]: 5890 ng·h/mL
growth inhibition (GI) (SW-620 [19]): Active
IC50 [5]: 1.1 µM
Cmax [6]: 1980 ng/mL
inhibition [20]: Active
t1/2 [7]: 30.18 min
solubility thermodynamic at 18 h [8]: 45 µg/mL (≈ 112 µM)
Drug metabolism [10]: Metabolite_Notdetected
half-life [11]: 350 min
Activity (SW-620 [21]): Active
EC50 (SW-620 [12]): 22 µM
Stability [13]: Stable
Tmax [15]: 15 min
